Bioassay records as filed in PubChem.
Compounds with a hit are over-represented: about 4% of the library has one in this group of screens.
Exocytosis inh: blocks lytic granule exocytosis; TALL-104 LAMP-1 surface exposure, flow cytometry; cells stimulated with thapsigargin and PMA; inhibition, % at 10 µM; 360,000 compounds, 0.66% hits;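 active = inhibition above about 55%, limit read from the data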
Mdm2 MdmX PPI: inhibitors of human Mdm2/MdmX interaction; O15151+Q00987; SaOS-2 split-luciferase Mdm2/MdmX complementation, luminescence; inhibition, % at 8 µM; 330,000 compounds, 3% hits; AID 485346;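 active = inhibition of at least 50% at 8 µM in the primary screen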
UPR CHOP act: apoptotic UPR (CHOP) activation; CHO-CHOP luciferase reporter, luminescence; percent of tunicamycin response over DMSO baseline; activation, % at 10 µM; 330,000 compounds, 0.34% hits; AID 449763;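 active = at 10 µM dose, activation of 40% or more, normalized to positive control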;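 note: 100% = tunicamycin at 10 µg/mL and 0% = DMSO alone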
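Evaluation: % reporter activation, DMSO baseline versus tunicamycin full activation; System: CHO-CHOP luciferase reporter cell line; Input: 500 cells/well; Incubation: 6 h compound treatment, 37 °C; Measured by: Steady-Glo luciferase luminescence; Dosing: one dose, 10 µM in 0.5% DMSO; Buffer or medium: F12 medium, 10% FBS; Benchmarks: positive tunicamycin 10 µg/mL, negative DMSO alone.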
ABHD5-PLIN5 inh: ABHD5-PLIN5 protein interaction inhibition; Q00G26+Q8WTS1; AID 602281; Split G. princeps luciferase complementation, luminescence, 4 h; 360,000 compounds, 0.78% hits; inhibition, % at 4 µM;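 active = inhibition above the mean inhibition across every tested compound plus 3 SD, cut at about 22% in these data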;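 note: 0% = DMSO only wells and the 100% control is not disclosed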
XBP1 UPR activ: adaptive UPR (XBP1) activation | AID 463104 | activation, % at 20 µM | 330,000 compounds, 0.33% hits | CHO-XBP1 luciferase reporter, IRE1-XBP1 UPR activation, luminescence; percent of tunicamycin response, DMSO as zero;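 active = versus positive control, 20 µM dose yields 30% or more activation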;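 note: 100% = tunicamycin at 10 µg/mL and 0% = DMSO only wells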
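Material – CHO cell line with stable XBP1 luciferase reporter · Buffer or medium – F12 plus 10% FBS · Compound – single point, 20 µM final compound, 1% DMSO · Schedule – 16-18 h cell attachment at 37 °C, then 6 h compound exposure · Signal – Steady-Glo luminescence read · Benchmarks – high control tunicamycin 10 µg/mL final, low control DMSO vehicle only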
Granule exo CP1: blocks lytic granule exocytosis; shares compounds with Exocytosis inh; 1,500 compounds, 11% hits; inhibition, % at 10 µM; TALL-104 cells, LAMP-1 externalization, flow cytometry; stimulated with PMA plus thapsigargin; in the data active = inhibition above about 60%;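 note: 0% = stimulated vehicle wells and 100% = unstimulated wells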
Active calls of the source: *; . = no result given; ! = repeats disagree.

SMILES	Exocytosis inh	Mdm2 MdmX PPI	UPR CHOP act	ABHD5-PLIN5 inh	XBP1 UPR activ	Granule exo CP1
CCN(Cc1ccccc1OC)CC1CCCN(CCc2cccc(OC)c2)C1 (configuration not stated)	63.0*	1.8	1.4	1.3	0.6	-10.7
C#CC(CC)(CC)NC(=O)c1ccc(Br)s1	25.2	-13.4	0.7	-0.6	-0.9	.
O=C(CCl)Nc1ccc(N=Nc2ccccc2)cc1	0.9	.	.	4.7	.	.
Cc1sc(NC(=S)NC(=O)CCc2ccccc2)c(C(N)=O)c1C	5.5	.	.	-2.1	.	.
CCOC(=O)C1(CCOc2ccccc2)CCN(Cc2cc(OC)ccc2OC)CC1	83.7*	32.6	-0.9	0.9	-0.9	-6.9
N#CCOC(=O)[C@H](Cc1c[nH]c2ccccc12)NS(=O)(=O)c1ccc(Cl)cc1	57.1*	-1.7	-2.6	3.6	-1.0	51.7
Fc1ccc(CN2CCN(c3ncnc4scc(-c5ccccc5)c34)CC2)cc1	74.5*	28.0	7.6	-1.8	7.3	-5.2
CN1CCC(N(C)S(=O)(=O)c2ccc(NC(=O)c3ccc(S(=O)(=O)N(C)C)cc3)cc2)CC1	0.6	-8.6	-0.3	3.8	0.2	.
COc1ccccc1N(CC(=O)Nc1ccc2c(c1)OCCO2)S(=O)(=O)c1ccc(C)cc1	73.4*	27.3	-2.2	-6.0	-6.9	-9.5
C[C@H](CO)N1C[C@H](C)[C@H](CN(C)Cc2ccccc2)Oc2c(NC(=O)Nc3ccc(F)cc3)cccc2C1=O	1.7	17.1	13.1	-5.4	-0.6	.
CC(=O)OC(C(=O)N1CCN(c2ccccc2F)CC1)c1ccccc1 (configuration not stated)	-0.4	10.1	-2.2	5.8	-0.8	.
Cc1cc(NC(=O)CCN2CCN(C/C=C/c3ccccc3)CC2)ccc1Br	60.4*	35.6	0.9	1.5	-6.3	-1.1
c1ccc(-c2csc3ncnc(N4CCN(Cc5ccc6c(c5)OCO6)CC4)c23)cc1	76.5*	13.8	2.5	-2.0	-4.7	-4.2
O=C(c1cccc(S(=O)(=O)N2CCCC2)c1)N1CCN(c2ncccn2)CC1	2.4	19.3	0.5	3.2	-2.0	.
c1coc(CNc2ncnc3sc4c(c23)CCCCC4)c1	-1.4	12.7	-3.1	-1.6	-0.7	.
COc1ccc(CCNC(=O)c2cc3c(=O)n4cccc(C)c4nc3n(CC3CCCO3)c2=N)cc1 (configuration not stated)	62.0*	41.9	2.0	-4.6	0.1	-3.8
CCOc1ccccc1CNC(=O)CNC(=O)c1cccs1	-7.3	5.0	-0.6	-3.1	-5.1	.
COc1cc(CNC(C)c2ccccc2)cc(Br)c1OCc1ccccc1 (configuration not stated)	87.7*	28.3	1.4	0.2	3.4	-1.4
CC(C)c1ccc(NC(=O)[C@H](NC(=O)[C@@H]2Cc3ccccc3CN2)c2ccccc2)cc1	59.4*	20.6	3.4	-10.7	-5.5	-10.0
CNCc1ccccc1Sc1ccc(O)c(O)c1	81.5*	.	.	23.0*	.	29.1
COC(C/C=C/[C@H](O)[C@@H](C)OCc1ccccc1)OC	96.4*	16.3	-2.2	-0.5	-0.5	-4.9
CN(C)/C=C\C(=C/C(=O)C(F)(F)F)Nc1ccccc1Oc1ccccc1	76.6*	13.4	-0.9	5.9	-0.9	-1.9
c1ccc(CN2CCN(C3CCCSc4ccccc43)CC2)cc1 (configuration not stated)	60.0*	3.9	0.3	7.3	-4.4	-13.0
CC(=O)Nc1ccc2sn(-c3ccccc3)c(=O)c2c1	59.8*	.	.	84.8*	.	93.9*
O=C(Nc1nc2ccccc2[nH]1)c1ccc([N+](=O)[O-])cc1	-0.1	-48.5	6.5	2.4	1.3	.
COc1ccccc1C1CCN(Cc2cccc3ccccc23)CC1	59.7*	9.7	-1.6	1.2	0.6	-3.3
CCc1nccn1CCC(=O)N1CCCC(Nc2ccc(F)cc2)C1 (configuration not stated)	0.3	8.4	-0.6	-14.8	-4.0	.
